This is an account of results in ChEMBL document CHEMBL1649546, “Extended-spectrum properties of CMY-30, a Val211Gly mutant of CMY-2 cephalosporinase” (Antimicrob Agents Chemother, 2009).

What is called Ki is a measure of affinity in units of concentration, obtained from inhibition or displacement. For orientation: kcat means the number of substrate molecules converted per active site and unit of time at saturation. By kcat/Km is commonly meant the second-order rate constant that governs catalysis at low substrate concentration. By MIC is commonly meant the lowest concentration that inhibits growth of the organism. By Km is commonly meant the concentration of substrate that gives half-maximal velocity.

Assay [1] in a line: Inhibition of Escherichia coli MC4100 Beta-Lactamase CMY-30 using cephalothin as reporter substrate.
Assay [2] is described as follows: (§1) Inhibition of Escherichia coli MC4100 Beta-Lactamase CMY-2 using cephalothin as reporter substrate.
Assay [3] has as its system Escherichia coli. Briefly: Activity of Escherichia coli MC4100 Beta-Lactamase CMY-30 harboring Val211?Gly211 mutation. In a few lines: (§2)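 Enzyme source was E. coli MC4100 carrying high-copy plasmids pB-cmy30 or pB-cmy2. Enzyme was released by sonication in 20 mM Tris, pH 7.4, then purified by Q- and S-Sepharose ion exchange to >95% purity by SDS-PAGE. Values are means of four independent measurements. For some β-lactams, Km was obtained as Ki using cephalothin as reporter substrate.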

Assay [4] concerns Escherichia coli. The assay is described as follows: Activity of Escherichia coli MC4100 Beta-Lactamase CMY-2. Summed up:
(§3)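 CMY-2 purified from E. coli MC4100 carrying high-copy plasmid pB-cmy2. Cells in 20 mM Tris pH 7.4 sonicated, then Q- and S-Sepharose ion exchange, >95% pure by SDS-PAGE. Kinetic constants are means of four independent measurements. For some β-lactams Km was determined as Ki with cephalothin as reporter substrate.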

The subject of assay [5] is Escherichia coli. Briefly: Ratio of Kcat to Km for Escherichia coli MC4100 Beta-Lactamase CMY-2. In a few lines:
as §3

Assay [6] has as its system Escherichia coli. Briefly: Antibacterial activity against 5 x 10^5 CFU/ml CMY-2 producing Escherichia coli MC4100 harboring plasmid AC-cmy2 by microdilution method. It is filed as functional. In a few lines:
(§4)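 Broth microdilution MIC in Mueller-Hinton broth with an inoculum of 5 × 10^5 CFU/ml. Isogenic E. coli MC4100 strains (vector control or carrying CMY-2 or CMY-30) were tested in parallel.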
A general note: Dilution methods test growth across graded concentrations, often in twofold steps.

Assay [7] concerns Escherichia coli. Briefly: Antibacterial activity against 5 x 10^5 CFU/ml CMY-30 producing Escherichia coli MC4100 harboring plasmid AC-cmy30 by microdilution method. It is filed as functional. Summed up:
as §4

In assay [8] the test system is Escherichia coli. The assay is described as follows: Ratio of Kcat to Km for Escherichia coli MC4100 Beta-Lactamase CMY-30 harboring Val211?Gly211 mutation. In a few lines: as §2
Assay [9] deals with Escherichia coli. The assay is described as follows: Antibacterial activity against 5 x 10^5 CFU/ml Escherichia coli MC4100 harboring plasmid ACYC184 by microdilution method. The assay is classed as functional. Summed up: as §4
For assay [10], the system named is Escherichia coli. Briefly: Antibacterial activity against 5 x 10^5 CFU/ml CMY-30 producing Escherichia coli MC4100 harboring plasmid AC-cmy30 by microdilution method in presence of 4 ug/ml Tazobactam. It is filed as functional. Summed up: (§5)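 Broth microdilution MICs in Mueller-Hinton broth, inoculum 5 × 10^5 CFU/ml. Isogenic E. coli MC4100 strains carrying CMY-30, CMY-2 or no CMY gene were tested in parallel. Tazobactam was held at a fixed 4 μg/ml.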

Assay [11] deals with Escherichia coli. The assay is described as follows: Antibacterial activity against 5 x 10^5 CFU/ml Escherichia coli MC4100 harboring plasmid ACYC184 by microdilution method in presence of 4 ug/ml Tazobactam. It is filed as functional. In a few lines:
as §5

The test system of assay [12] is Escherichia coli. Briefly: Antibacterial activity against 5 x 10^5 CFU/ml CMY-2 producing Escherichia coli MC4100 harboring plasmid AC-cmy2 by microdilution method in presence of 4 ug/ml Tazobactam. It is filed as functional. Summed up: as §5
In assay [13] the test system is Escherichia coli. The assay is described as follows: Antibacterial activity against 5 x 10^5 CFU/ml Escherichia coli MC4100 harboring plasmid ACYC184 by microdilution method in presence of 2 ug/ml clavulanic acid. The assay is classed as functional. Summed up:
(§6)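 Broth microdilution MIC in Mueller-Hinton broth with an inoculum of 5 × 10^5 CFU/ml. Clavulanic acid was held at a fixed 2 μg/ml. Isogenic E. coli MC4100 strains (vector control or carrying CMY-2 or CMY-30) were tested in parallel.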

Assay [14] has as its system Escherichia coli. The assay is described as follows: Antibacterial activity against 5 x 10^5 CFU/ml CMY-30 producing Escherichia coli MC4100 harboring plasmid AC-cmy30 by microdilution method in presence of 2 ug/ml clavulanic acid. It is filed as functional. In a few lines: as §6
In assay [15] the test system is Escherichia coli. Briefly: Antibacterial activity against 5 x 10^5 CFU/ml CMY-2 producing Escherichia coli MC4100 harboring plasmid AC-cmy2 by microdilution method in presence of 2 ug/ml clavulanic acid. It is filed as functional. In a few lines:
as §6

Assay [16] deals with Escherichia coli. The description is as §1.
For assay [17], the system named is Escherichia coli. The assay is described as follows: Inhibition of Escherichia coli DH5alpha beta-lactamase CMY-2 assessed as aztreonam hydrolysis. In a few lines:
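Agar bioassay on MH agar seeded with E. coli DH5α indicator (10^5 CFU/ml), with 30 μg aztreonam disks. Purified cephalosporinase (700 ng in 10 μl phosphate buffer) was applied near each disk. Plates were incubated 18 h at 35°C and read for distortion of the inhibition zone against control disks.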

Converted amounts (≈) assume the structure as drawn. The source made the active and inactive calls. The rule behind the calls is not given here.

Consider `C[C@]1(/C=C\C#N)[C@H](C(=O)O)N2C(=O)C[C@H]2S1(=O)=O`, for which the Ki in [1] worked out at 0.2 µM; in assay [2], 0.1 µM.
Consider `CC(C)(O/N=C(\C(=O)N[C@@H]1C(=O)N2C(C(=O)[O-])=C(C[n+]3ccccc3)CS[C@H]12)c1csc(N)n1)C(=O)O` [CEFTAZIDIME], for which the kcat with Escherichia coli [3] was determined as 0.4 s⁻¹; in the assay with Escherichia coli [4] it was 0.01 s⁻¹. In addition, the figures for the kcat/Km in the assay on Escherichia coli [5] and with Escherichia coli [8] were 500000 M⁻¹ s⁻¹ and 2.9e+06 M⁻¹ s⁻¹, respectively. Besides, the minimal inhibitory concentration (MIC) is 128 mg/L (≈ 234 µM) in the assay with Escherichia coli [6], > 512 mg/L in the assay on Escherichia coli [7] and 0.25 mg/L (≈ 0.457 µM) against Escherichia coli [9]. The Ki in assay [1] amounted to 0.14 µM; in [2] it was 0.02 µM.
In the case of `Cc1onc(-c2ccccc2Cl)c1C(=O)N[C@@H]1C(=O)N2[C@@H]1SC(C)(C)[C@@H]2C(=O)O` [CLOXACILLIN], the inhibitory constant (Ki) in assay [1] is 0.0023 µM; in assay [2], 0.0002 µM.
For the molecule `CCN1CCN(C(=O)N[C@@H](C(=O)N[C@@H]2C(=O)N3[C@@H]2SC(C)(C)[C@@H]3C(=O)O)c2ccccc2)C(=O)C1=O` [PIPERACILLIN], the MIC in the assay on Escherichia coli [10] turned out to be 16 mg/L; against Escherichia coli [6], 128 mg/L (≈ 247 µM); against Escherichia coli [7], 64 mg/L (≈ 124 µM); in the assay on Escherichia coli [11], 0.5 mg/L; with Escherichia coli [12] it was 16 mg/L; in the assay with Escherichia coli [9] it was 0.5 mg/L (≈ 0.966 µM).
With `CO[C@@]1(NC(=O)Cc2cccs2)C(=O)N2C(C(=O)O)=C(COC(N)=O)CS[C@@H]21` [CEFOXITIN], the results for the kcat with Escherichia coli [3] and in the assay on Escherichia coli [4] were 0.28 s⁻¹ and 0.35 s⁻¹, respectively. Moreover, the kcat/Km worked out at 2.3e+06 M⁻¹ s⁻¹ in the assay with Escherichia coli [5] and 1.6e+06 M⁻¹ s⁻¹ with Escherichia coli [8]. Besides, the minimum inhibitory concentration (MIC) was > 512 mg/L in the assay with Escherichia coli [6], > 512 mg/L in the assay with Escherichia coli [7] and 2 mg/L (≈ 4.68 µM) with Escherichia coli [9]. The Ki in assay [1] came to 0.17 µM; in assay [2], 0.15 µM.
With `C[C@]1(Cn2ccnn2)[C@H](C(=O)O)N2C(=O)C[C@H]2S1(=O)=O` [TAZOBACTAM], the figures for the Ki in assay [1] and in assay [2] were > 1 µM and 0.8 µM, respectively.
With `N[C@@H](C(=O)N[C@@H]1C(=O)N2C(C(=O)O)=C(Cl)CS[C@H]12)c1ccccc1` [CEFACLOR ANHYDROUS], the values for the minimum inhibitory concentration (MIC) against Escherichia coli [6], against Escherichia coli [7] and against Escherichia coli [9] were > 512 mg/L, > 512 mg/L and 2 mg/L (≈ 5.44 µM), respectively.
Turning to `CO/N=C(\C(=O)N[C@@H]1C(=O)N2C(C(=O)O)=C(COC(C)=O)CS[C@H]12)c1csc(N)n1` [CEFOTAXIME], the kcat with Escherichia coli [3] is 1.7 s⁻¹; with Escherichia coli [4] it was < 0.01 s⁻¹. Moreover, the kcat/Km was < 2e+06 M⁻¹ s⁻¹ in the assay on Escherichia coli [5] and 5.7e+06 M⁻¹ s⁻¹ with Escherichia coli [8]. The MIC in the assay on Escherichia coli [6] was 16 mg/L (≈ 35.1 µM); against Escherichia coli [7] it was 256 mg/L (≈ 562 µM); against Escherichia coli [9], 0.12 mg/L (≈ 0.263 µM). Further, the Ki in [1] worked out at 0.3 µM; in assay [2], 0.005 µM.
`CC1(C)S[C@@H]2[C@H](NC(=O)[C@H](C(=O)O)c3ccsc3)C(=O)N2[C@H]1C(=O)O` [TICARCILLIN]: the MIC is 1 mg/L with Escherichia coli [13]; > 512 mg/L with Escherichia coli [14]; > 512 mg/L against Escherichia coli [6]; > 512 mg/L with Escherichia coli [7]; > 512 mg/L with Escherichia coli [15]; 2 mg/L (≈ 5.2 µM) against Escherichia coli [9].
With `CC1(C)S[C@@H]2[C@H](NC(=O)Cc3ccccc3)C(=O)N2[C@H]1C(=O)O` [PENICILLIN G], the catalytic constant (kcat) in the assay with Escherichia coli [3] is 23 s⁻¹; in the assay on Escherichia coli [4] it was 24 s⁻¹. Moreover, the figures for the kcat/Km with Escherichia coli [5] and with Escherichia coli [8] were 4e+07 M⁻¹ s⁻¹ and 3.8e+07 M⁻¹ s⁻¹, respectively. For the same molecule, affinity in assay [1] was put at a Ki of 0.6 µM. For the same molecule, in the assay with Escherichia coli [16], the Km is 0.6 µM.
Take `CO/N=C(\C(=O)N[C@@H]1C(=O)N2C(C(=O)[O-])=C(C[N+]3(C)CCCC3)CS[C@H]12)c1csc(N)n1`: the MIC in the assay with Escherichia coli [6] and in the assay with Escherichia coli [7] was 0.25 mg/L (≈ 0.52 µM) in each case.
On to `C[C@H]1[C@H](NC(=O)/C(=N\OC(C)(C)C(=O)O)c2csc(N)n2)C(=O)N1S(=O)(=O)O` [AZTREONAM], for which the MIC with Escherichia coli [6] was determined as 16 mg/L (≈ 36.7 µM); in the assay on Escherichia coli [7], 128 mg/L (≈ 294 µM). Further, the Ki was determined as 0.017 µM in assay [1] and 0.0021 µM in assay [2]. In the assay with Escherichia coli [17], the outcome was Active.
On to `CC(=O)OCC1=C(C(=O)O)N2C(=O)[C@@H](NC(=O)Cc3cccs3)[C@H]2SC1` [CEPHALOTHIN], for which the Michaelis constant (Km) in the assay on Escherichia coli [3] was found to be 26 µM; in the assay on Escherichia coli [4], 17 µM. In addition, the kcat in the assay with Escherichia coli [3] amounted to 256 s⁻¹; in the assay with Escherichia coli [4], 267 s⁻¹. In addition, the kcat/Km was found to be 1.6e+07 M⁻¹ s⁻¹ in the assay with Escherichia coli [5] and 1e+07 M⁻¹ s⁻¹ with Escherichia coli [8]. Also, the minimal inhibitory concentration (MIC) against Escherichia coli [6] was > 512 mg/L; in the assay on Escherichia coli [7] it was > 512 mg/L; with Escherichia coli [9], 2 mg/L (≈ 5.04 µM).
Turning to `CO/N=C(\C(=O)N[C@@H]1C(=O)N2C(C(=O)O)=C(COC(N)=O)CS[C@H]12)c1ccco1` [CEFUROXIME], the results for the MIC with Escherichia coli [6], in the assay with Escherichia coli [7] and in the assay on Escherichia coli [9] were > 512 mg/L, > 512 mg/L and 2 mg/L (≈ 4.71 µM), respectively.
Consider `CC1(C)S[C@@H]2[C@H](NC(=O)[C@H](N)c3ccc(O)cc3)C(=O)N2[C@H]1C(=O)O` [AMOXICILLIN], for which the minimum inhibitory concentration (MIC) was 4 mg/L with Escherichia coli [13]; > 512 mg/L in the assay with Escherichia coli [14]; > 512 mg/L in the assay with Escherichia coli [6]; > 512 mg/L in the assay on Escherichia coli [7]; > 512 mg/L in the assay with Escherichia coli [15]; 4 mg/L (≈ 10.9 µM) against Escherichia coli [9].
